Test results published in ChEMBL document CHEMBL3272030, “Synthesis and biological properties of some spin-labeled 9-aminoacridines” (J Med Chem, 1976).
Calls of active or inactive are those of the source. The rule behind the calls is not given here.

Key:
[1] = molecular target: Bacterial DNA-directed RNA polymerase (Bacteria, UniProt P0A7Z4+P0A800+P0A8T7+P0A8V2); test: Inhibition of Escherichia coli DNA-primed RNA polymerase activity using [8-14C]ATP by scintillation counting; type: protein-complex assay
Procedure, shortened: (§1)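 Commercial E. coli RNA polymerase was used, with calf thymus DNA template (3.65 µg) in 0.125 ml containing Tris-HCl pH 8.0, MgCl2, β-mercaptoethanol, CTP/UTP/GTP (0.019 µmol each) and [8-14C]ATP (0.019 µmol). Compound in DMSO was added before the enzyme; controls received DMSO. Mixtures were incubated 10 min at 37°. Acid-insoluble label was collected by filter-disk assay and counted by liquid scintillation.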

L1210 [2] = test: Cytotoxicity against mouse L1210 cells assessed as growth inhibition at 10 ug/ml after 24 hrs; type: functional
Procedure, shortened: (§2)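 L1210 leukemia cells seeded at 10^5 cells/ml and grown in static culture in RPMI 1630 medium with fetal calf serum. Drug tested at 0.01–100 µg/ml, with 24 h and 48 h exposures. Read-out is percent inhibition of growth. Assays were run in triplicate, and values are the mean of two separate experiments.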

L1210 [3] = test: Cytotoxicity against mouse L1210 cells assessed as growth inhibition at 1 ug/ml after 24 hrs; type: functional; procedure, shortened: as §2
L1210 [4] = test: Cytotoxicity against mouse L1210 cells assessed as growth inhibition at 0.01 ug/ml after 48 hrs; type: functional; procedure, shortened: as §2
Calf thymus DNA [5] = test: Binding affinity to calf thymus DNA assessed as decrease in DNA sedimentation coefficient at 5.2 x 10^-6 M relative to untreated control; type: nucleic-acid assay; details: Bos taurus
Procedure, shortened: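 Calf thymus DNA was mixed with compound at 5.2 × 10^-6 M and incubated 30 min at about 22°. Sedimentation was run in an analytical ultracentrifuge at 20°, with UV scanning at 260 nm. Each run included a drug-free DNA control. Sedimentation coefficients were not corrected for density or viscosity.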

Calf thymus DNA [6] = test: Binding affinity to calf thymus DNA by ESR spectrum; type: nucleic-acid assay; details: Bos taurus
L1210 [7] = test: Cytotoxicity against mouse L1210 cells assessed as growth inhibition at 10 ug/ml after 48 hrs; type: functional; procedure, shortened: as §2
[8] = molecular target: T1, Bacterial DNA-directed RNA polymerase (Bacteria) (UniProt P0A8V2+P0A7Z4+P0A8T7+P0A800); test: Stimulation of Escherichia coli DNA-primed RNA polymerase activity using [8-14C]ATP at 25 ug/ml by scintillation counting; type: protein-complex assay; procedure, shortened: as §1
T1 sequence (P0A7Z4 whole entry partner): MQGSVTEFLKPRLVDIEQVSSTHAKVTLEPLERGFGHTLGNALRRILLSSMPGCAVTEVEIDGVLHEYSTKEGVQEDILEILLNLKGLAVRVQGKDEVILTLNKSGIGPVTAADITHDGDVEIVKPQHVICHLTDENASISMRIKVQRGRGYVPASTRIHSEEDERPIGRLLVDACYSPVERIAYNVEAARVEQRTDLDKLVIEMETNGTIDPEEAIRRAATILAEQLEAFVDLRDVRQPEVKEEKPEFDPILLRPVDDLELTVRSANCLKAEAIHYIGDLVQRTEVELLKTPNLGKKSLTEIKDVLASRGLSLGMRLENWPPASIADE
T1 sequence (P0A800 2-91 partner limits assumed): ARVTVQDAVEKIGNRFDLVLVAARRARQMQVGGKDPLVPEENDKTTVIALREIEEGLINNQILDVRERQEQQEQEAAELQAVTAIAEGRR
T1 sequence (P0A8T7 whole entry partner): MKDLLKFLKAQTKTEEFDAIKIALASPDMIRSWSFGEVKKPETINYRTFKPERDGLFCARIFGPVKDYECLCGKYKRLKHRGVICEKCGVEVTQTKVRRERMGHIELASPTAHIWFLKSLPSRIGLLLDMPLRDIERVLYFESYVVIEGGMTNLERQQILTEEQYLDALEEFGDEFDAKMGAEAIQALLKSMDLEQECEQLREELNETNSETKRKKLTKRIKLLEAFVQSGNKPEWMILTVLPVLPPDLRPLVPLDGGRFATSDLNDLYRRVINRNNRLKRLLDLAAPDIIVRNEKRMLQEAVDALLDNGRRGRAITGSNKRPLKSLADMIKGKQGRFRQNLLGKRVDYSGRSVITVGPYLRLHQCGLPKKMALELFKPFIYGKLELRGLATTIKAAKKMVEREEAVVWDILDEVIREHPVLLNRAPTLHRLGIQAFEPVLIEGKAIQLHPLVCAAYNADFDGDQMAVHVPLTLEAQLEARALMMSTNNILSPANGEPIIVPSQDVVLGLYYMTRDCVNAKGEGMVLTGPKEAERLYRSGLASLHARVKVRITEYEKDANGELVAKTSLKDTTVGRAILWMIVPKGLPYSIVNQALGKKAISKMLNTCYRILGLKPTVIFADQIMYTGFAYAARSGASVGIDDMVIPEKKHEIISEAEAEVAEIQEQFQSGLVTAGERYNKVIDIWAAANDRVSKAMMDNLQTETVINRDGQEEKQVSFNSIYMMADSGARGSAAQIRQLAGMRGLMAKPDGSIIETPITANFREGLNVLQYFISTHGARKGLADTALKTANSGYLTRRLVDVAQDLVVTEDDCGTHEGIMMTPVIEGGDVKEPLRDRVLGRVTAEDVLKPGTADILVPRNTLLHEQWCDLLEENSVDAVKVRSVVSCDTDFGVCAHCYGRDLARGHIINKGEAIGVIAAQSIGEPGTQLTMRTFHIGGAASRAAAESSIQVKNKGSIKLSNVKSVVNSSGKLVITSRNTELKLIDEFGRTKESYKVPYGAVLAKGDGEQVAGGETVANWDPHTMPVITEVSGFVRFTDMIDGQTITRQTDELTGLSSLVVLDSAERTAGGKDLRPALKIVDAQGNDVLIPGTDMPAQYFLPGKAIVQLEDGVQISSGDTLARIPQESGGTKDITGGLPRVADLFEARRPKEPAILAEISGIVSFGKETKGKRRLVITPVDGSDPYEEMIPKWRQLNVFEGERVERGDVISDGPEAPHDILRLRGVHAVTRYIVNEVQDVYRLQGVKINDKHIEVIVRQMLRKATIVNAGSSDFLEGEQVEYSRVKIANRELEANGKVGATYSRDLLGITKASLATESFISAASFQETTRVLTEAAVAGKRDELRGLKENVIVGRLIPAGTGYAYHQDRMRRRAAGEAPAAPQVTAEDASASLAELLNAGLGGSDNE
T1 sequence (P0A8V2 whole entry): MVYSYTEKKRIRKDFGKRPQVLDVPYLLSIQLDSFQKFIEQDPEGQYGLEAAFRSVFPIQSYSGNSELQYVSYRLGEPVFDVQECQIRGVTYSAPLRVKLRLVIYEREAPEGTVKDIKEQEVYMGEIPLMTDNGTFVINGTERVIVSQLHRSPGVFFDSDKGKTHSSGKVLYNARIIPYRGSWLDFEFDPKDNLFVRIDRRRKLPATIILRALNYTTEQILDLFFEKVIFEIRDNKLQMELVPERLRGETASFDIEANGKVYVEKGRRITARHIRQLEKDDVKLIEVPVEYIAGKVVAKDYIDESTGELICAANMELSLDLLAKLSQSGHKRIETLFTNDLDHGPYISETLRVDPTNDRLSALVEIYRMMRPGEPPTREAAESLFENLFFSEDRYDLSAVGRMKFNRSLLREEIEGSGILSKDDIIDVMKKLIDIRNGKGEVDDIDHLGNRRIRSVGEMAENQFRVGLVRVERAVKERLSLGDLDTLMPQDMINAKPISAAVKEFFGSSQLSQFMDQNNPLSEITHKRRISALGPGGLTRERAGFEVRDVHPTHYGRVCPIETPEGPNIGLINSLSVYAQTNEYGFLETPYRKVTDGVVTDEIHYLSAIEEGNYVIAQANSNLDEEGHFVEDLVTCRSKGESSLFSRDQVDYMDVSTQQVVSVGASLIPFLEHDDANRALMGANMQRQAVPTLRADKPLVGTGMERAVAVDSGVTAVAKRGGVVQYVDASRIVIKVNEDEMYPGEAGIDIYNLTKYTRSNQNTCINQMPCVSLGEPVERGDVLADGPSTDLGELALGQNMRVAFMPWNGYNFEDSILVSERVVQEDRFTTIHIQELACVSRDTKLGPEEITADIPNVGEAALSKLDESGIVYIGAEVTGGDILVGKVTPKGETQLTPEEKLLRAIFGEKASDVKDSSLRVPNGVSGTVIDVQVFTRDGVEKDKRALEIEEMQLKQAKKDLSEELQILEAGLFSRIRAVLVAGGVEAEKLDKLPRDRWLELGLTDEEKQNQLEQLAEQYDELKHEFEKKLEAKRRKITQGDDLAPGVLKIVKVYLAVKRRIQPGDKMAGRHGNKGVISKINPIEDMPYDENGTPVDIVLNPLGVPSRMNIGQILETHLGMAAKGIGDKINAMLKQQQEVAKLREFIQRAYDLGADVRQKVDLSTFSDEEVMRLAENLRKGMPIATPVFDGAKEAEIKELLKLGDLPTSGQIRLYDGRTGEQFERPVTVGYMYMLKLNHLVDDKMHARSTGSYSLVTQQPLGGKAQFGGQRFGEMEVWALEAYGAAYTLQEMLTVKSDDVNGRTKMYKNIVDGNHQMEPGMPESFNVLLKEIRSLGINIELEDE

L1210 [9] = test: Cytotoxicity against mouse L1210 cells assessed as growth inhibition at 0.1 ug/ml after 24 hrs; type: functional; procedure, shortened: as §2
L1210 [10] = test: Cytotoxicity against mouse L1210 cells assessed as growth inhibition at 0.1 ug/ml after 48 hrs; type: functional; procedure, shortened: as §2
L1210 [11] = test: Cytotoxicity against mouse L1210 cells assessed as growth inhibition at 100 ug/ml after 48 hrs; type: functional; procedure, shortened: as §2
[12] = molecular target: T1, Bacterial DNA-directed RNA polymerase (Bacteria); test: Stimulation of Escherichia coli DNA-primed RNA polymerase activity using [8-14C]ATP at 50 ug/ml by scintillation counting; type: protein-complex assay; procedure, shortened: as §1
L1210 [13] = test: Cytotoxicity against mouse L1210 cells assessed as growth inhibition at 1 ug/ml after 48 hrs; type: functional; procedure, shortened: as §2
[14] = molecular target: T1, Bacterial DNA-directed RNA polymerase (Bacteria); test: Stimulation of Escherichia coli DNA-primed RNA polymerase activity using [8-14C]ATP at 400 ug/ml by scintillation counting; type: protein-complex assay; procedure, shortened: as §1
[15] = molecular target: T1, Bacterial DNA-directed RNA polymerase (Bacteria); test: Stimulation of Escherichia coli DNA-primed RNA polymerase activity using [8-14C]ATP at 200 ug/ml by scintillation counting; type: protein-complex assay; procedure, shortened: as §1
L1210 [16] = test: Cytotoxicity against mouse L1210 cells assessed as growth inhibition at 100 ug/ml after 24 hrs; type: functional; procedure, shortened: as §2
[17] = molecular target: T1, Bacterial DNA-directed RNA polymerase (Bacteria); test: Stimulation of Escherichia coli DNA-primed RNA polymerase activity using [8-14C]ATP by scintillation counting; type: protein-complex assay; procedure, shortened: as §1
[18] = molecular target: T1, Bacterial DNA-directed RNA polymerase (Bacteria); test: Stimulation of Escherichia coli DNA-primed RNA polymerase activity using [8-14C]ATP at 100 ug/ml by scintillation counting; type: protein-complex assay; procedure, shortened: as §1
L1210 [19] = test: Cytotoxicity against mouse L1210 cells assessed as growth inhibition at 0.01 ug/ml after 24 hrs; type: functional; procedure, shortened: as §2
Calf thymus DNA [20] = test: Binding affinity to calf thymus DNA assessed as decrease in DNA sedimentation coefficient at 20 x 10^-6 M relative to untreated control; type: nucleic-acid assay; details: Bos taurus
[21] = molecular target: T1, Bacterial DNA-directed RNA polymerase (Bacteria); test: Inhibition of Escherichia coli DNA-primed RNA polymerase activity using [8-14C]ATP at 50 ug/ml by scintillation counting; type: protein-complex assay; design: scale not given: the % may be the effect or the level left; procedure, shortened: as §1
[22] = molecular target: T1, Bacterial DNA-directed RNA polymerase (Bacteria); test: Inhibition of Escherichia coli DNA-primed RNA polymerase activity using [8-14C]ATP at 200 ug/ml by scintillation counting; type: protein-complex assay; design: scale not given: the % may be the effect or the level left; procedure, shortened: as §1
[23] = molecular target: T1, Bacterial DNA-directed RNA polymerase (Bacteria); test: Inhibition of Escherichia coli DNA-primed RNA polymerase activity using [8-14C]ATP at 25 ug/ml by scintillation counting; type: protein-complex assay; design: scale not given: the % may be the effect or the level left; procedure, shortened: as §1
[24] = molecular target: T1, Bacterial DNA-directed RNA polymerase (Bacteria); test: Inhibition of Escherichia coli DNA-primed RNA polymerase activity using [8-14C]ATP at 100 ug/ml by scintillation counting; type: protein-complex assay; design: scale not given: the % may be the effect or the level left; procedure, shortened: as §1
[25] = molecular target: T1, Bacterial DNA-directed RNA polymerase (Bacteria); test: Inhibition of Escherichia coli DNA-primed RNA polymerase activity using [8-14C]ATP at 400 ug/ml by scintillation counting; type: protein-complex assay; design: scale not given: the % may be the effect or the level left; procedure, shortened: as §1

In the case of `CCN(CC)CCCC(C)Nc1c2ccc(Cl)cc2nc2ccc(OC)cc12` (stereo unspecified) [QUINACRINE], the IC50 [1] is reported as 20 µM.
Work on `COc1ccc2nc3cc(Cl)ccc3c(NC3CC(C)(C)N([O])C(C)(C)C3)c2c1` yielded a growth inhibition (GI) (L1210 [2]) of 11%, a growth inhibition (GI) (L1210 [3]) of 9% and a growth inhibition (GI) (L1210 [4]) of 8%. For the same compound, the Ratio (Calf thymus DNA [5]) was 1.02, the Activity (Calf thymus DNA [6]) was “Active” and the growth inhibition (GI) (L1210 [7]) was 63%. It also gave an Activity [8] of 108%, a growth inhibition (GI) (L1210 [9]) of 12% and a growth inhibition (GI) (L1210 [10]) of 7%. It also gave a growth inhibition (GI) (L1210 [11]) of 78%, an Activity [12] of 120% and a growth inhibition (GI) (L1210 [13]) of 24%. The Activity [14] was 116%, the Activity [15] was 125% and the growth inhibition (GI) (L1210 [16]) was 6%. The Activity [17] was “Dose-dependent effect”, the Activity [18] was 129% and the growth inhibition (GI) (L1210 [19]) was 3%.
In the case of `COc1ccc2nc3cc(Cl)ccc3c(NC3CC(C)(C)N([O])C(C)(C)C3)c2n1`, the growth inhibition (GI) (L1210 [2]) is reported as 0%, the growth inhibition (GI) (L1210 [3]) is reported as 0% and the growth inhibition (GI) (L1210 [4]) is reported as 0%. The Ratio (Calf thymus DNA [5]) was 1.05, the growth inhibition (GI) (L1210 [7]) was 15% and the Activity [8] was 108%. It also gave a growth inhibition (GI) (L1210 [9]) of 0%, a growth inhibition (GI) (L1210 [10]) of 0% and a growth inhibition (GI) (L1210 [11]) of 38%. The Activity [12] was 110%, the growth inhibition (GI) (L1210 [13]) was 0% and the Activity [14] was 108%. The Activity [15] was 114%, the growth inhibition (GI) (L1210 [16]) was 0% and the Activity [17] was “Dose-dependent effect”. It also gave an Activity [18] of 110% and a growth inhibition (GI) (L1210 [19]) of 0%.
`COc1ccc2nc3cc(Cl)ccc3c(NCC3CC(C)(C)N([O])C3(C)C)c2c1` (stereo unspecified) showed a growth inhibition (GI) (L1210 [2]) of 35%, a growth inhibition (GI) (L1210 [3]) of 6% and a growth inhibition (GI) (L1210 [4]) of 7%. For the same compound, the Ratio (Calf thymus DNA [5]) was 1.04, the growth inhibition (GI) (L1210 [7]) was 76% and the Activity [8] was 112%. The growth inhibition (GI) (L1210 [9]) was 0%, the growth inhibition (GI) (L1210 [10]) was 5% and the growth inhibition (GI) (L1210 [11]) was 74%. For the same compound, the Activity [12] was 106%, the growth inhibition (GI) (L1210 [13]) was 19% and the Activity [14] was 107%. The Activity [15] was 102%, the growth inhibition (GI) (L1210 [16]) was 40% and the Activity [17] was “Dose-dependent effect”. For the same compound, the Activity [18] was 106% and the growth inhibition (GI) (L1210 [19]) was 10%.
With `Nc1ccc2cc3ccc(N)cc3nc2c1` the Ratio (Calf thymus DNA [20]) was 1.13.
Compound `Nc1c2ccccc2nc2ccccc12` has an Activity [21] of 31%, an Activity [22] of 4% and an Activity [23] of 40%. The Activity [24] was 31% and the Activity [25] was 1.8%.
`CC1(C)CC(CNc2c3ccccc3nc3ccccc23)C(C)(C)N1[O]` (stereo unspecified) gave an Activity [21] of 70%, a growth inhibition (GI) (L1210 [2]) of 46% and a growth inhibition (GI) (L1210 [3]) of 12%. For the same compound, the growth inhibition (GI) (L1210 [4]) was 3%, the Ratio (Calf thymus DNA [5]) was 1.08 and the growth inhibition (GI) (L1210 [7]) was 79%. The growth inhibition (GI) (L1210 [9]) was 3%, the Activity [22] was 22% and the growth inhibition (GI) (L1210 [10]) was 2%. It also gave a growth inhibition (GI) (L1210 [11]) of 82%, a growth inhibition (GI) (L1210 [13]) of 29% and an Activity [23] of 87%. The growth inhibition (GI) (L1210 [16]) was 48%, the Activity [24] was 45% and the Activity [25] was 10%. For the same compound, the growth inhibition (GI) (L1210 [19]) was 0%.
`COc1cc(NS(C)(=O)=O)ccc1Nc1c2ccccc2nc2ccccc12` [AMSACRINE] gave an inhibition of growth at 10 µg/mL (L1210 [2]; L1210, 24 h, read-out: GI) of 50%, an inhibition of growth at 1 µg/mL (L1210 [3]; L1210, 24 h, read-out: GI) of 42% and an inhibition of growth at 0.01 µg/mL (L1210 [4]; L1210, 48 h, read-out: GI) of 8%. It also gave an inhibition of growth at 10 µg/mL (L1210 [7]; L1210, 48 h, read-out: GI) of 87%, an inhibition of growth at 0.1 µg/mL (L1210 [9]; L1210, 24 h, read-out: GI) of 29% and an inhibition of growth at 0.1 µg/mL (L1210 [10]; L1210, 48 h, read-out: GI) of 75%. It also gave an inhibition of growth at 100 µg/mL (L1210 [11]; L1210, 48 h, read-out: GI) of 92%, an inhibition of growth at 1 µg/mL (L1210 [13]; L1210, 48 h, read-out: GI) of 82% and an inhibition of growth at 100 µg/mL (L1210 [16]; L1210, 24 h, read-out: GI) of 57%. The inhibition of growth at 0.01 µg/mL (L1210 [19]; L1210, 24 h, read-out: GI) was 6%.
`CC1(C)CC(Nc2c3ccccc3nc3ccccc23)CC(C)(C)N1[O]` was tested, and the Activity [21] was 77%, the growth inhibition (GI) (L1210 [2]) was 49% and the growth inhibition (GI) (L1210 [3]) was 27%. The growth inhibition (GI) (L1210 [4]) was 2%, the Ratio (Calf thymus DNA [5]) was 1.04 and the growth inhibition (GI) (L1210 [7]) was 84%. It also gave a growth inhibition (GI) (L1210 [9]) of 1%, an Activity [22] of 21% and a growth inhibition (GI) (L1210 [10]) of 7%. It also gave a growth inhibition (GI) (L1210 [11]) of 87%, a growth inhibition (GI) (L1210 [13]) of 56% and an Activity [23] of 96%. The growth inhibition (GI) (L1210 [16]) was 53%, the Activity [24] was 36% and the Activity [25] was 9%. It also gave a growth inhibition (GI) (L1210 [19]) of 0%.
`CC1(C)CC(NCCCNc2c3ccccc3nc3ccccc23)CC(C)(C)N1[O]` was tested, and the Activity [21] was 42%, the growth inhibition (GI) (L1210 [2]) was 56% and the growth inhibition (GI) (L1210 [3]) was 10%. For the same compound, the growth inhibition (GI) (L1210 [4]) was 0%, the growth inhibition (GI) (L1210 [7]) was 87% and the growth inhibition (GI) (L1210 [9]) was 0%. For the same compound, the Activity [22] was 20%, the growth inhibition (GI) (L1210 [10]) was 0% and the growth inhibition (GI) (L1210 [11]) was 86%. It also gave a growth inhibition (GI) (L1210 [13]) of 16%, an Activity [23] of 71% and a growth inhibition (GI) (L1210 [16]) of 47%. For the same compound, the Activity [24] was 31%, the Activity [25] was 12% and the growth inhibition (GI) (L1210 [19]) was 0%.
